Test results taken from article PMC7409366 (Bioorganic chemistry, 2020).
Like-named read-outs stand apart in the source and are kept apart here.

How the values were obtained:
FPR2 [1] = target: T1, FPR2 (Homo sapiens, UniProt P25090); assay: Ca2+ mobilization in FPR2-transfected HL60 cells; type: cell-based
T1 sequence (P25090 1-351): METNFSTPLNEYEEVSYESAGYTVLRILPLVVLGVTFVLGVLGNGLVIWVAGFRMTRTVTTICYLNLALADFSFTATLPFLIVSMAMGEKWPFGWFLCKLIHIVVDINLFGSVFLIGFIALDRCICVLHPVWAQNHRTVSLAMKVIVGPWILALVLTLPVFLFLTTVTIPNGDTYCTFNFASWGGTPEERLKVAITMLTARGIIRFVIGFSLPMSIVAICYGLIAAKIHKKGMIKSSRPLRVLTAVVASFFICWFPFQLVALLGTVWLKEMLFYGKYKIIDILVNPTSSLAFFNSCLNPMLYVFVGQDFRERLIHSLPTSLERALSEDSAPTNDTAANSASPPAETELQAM

human neutrophils [2] = assay: Human neutrophil chemotaxis; type: cell-based; conditions: read-out: Chemotaxis EC50
Summary of the method: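 Neutrophils from healthy-donor blood purified by dextran sedimentation, Histopaque 1077 gradient and hypotonic red-cell lysis, then washed twice into Ca/Mg-free HBSS; preparations >95% pure by light microscopy and >98% viable by trypan blue.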

human neutrophils [3] = assay: Desensitization of human neutrophil chemotaxis toward WKYMVm; type: cell-based; conditions: 0.5 h, read-out: Chemotaxis IC50
[4] = test system: CFA-induced rheumatoid arthritis in rats; assay: Paw pressure test in CFA-induced rheumatoid arthritis; type: in vivo, rat
[5] = test system: CFA-induced rheumatoid arthritis in rats; assay: Incapacitance test in CFA-induced rheumatoid arthritis; type: in vivo, rat; conditions: for Δ Weight (incapacitance test): day 14 after CFA
FPR1 [6] = target: T2, FPR1 (Homo sapiens, UniProt P21462); assay: Ca2+ mobilization in FPR1-transfected HL60 cells; type: cell-based
T2 sequence (P21462 1-350): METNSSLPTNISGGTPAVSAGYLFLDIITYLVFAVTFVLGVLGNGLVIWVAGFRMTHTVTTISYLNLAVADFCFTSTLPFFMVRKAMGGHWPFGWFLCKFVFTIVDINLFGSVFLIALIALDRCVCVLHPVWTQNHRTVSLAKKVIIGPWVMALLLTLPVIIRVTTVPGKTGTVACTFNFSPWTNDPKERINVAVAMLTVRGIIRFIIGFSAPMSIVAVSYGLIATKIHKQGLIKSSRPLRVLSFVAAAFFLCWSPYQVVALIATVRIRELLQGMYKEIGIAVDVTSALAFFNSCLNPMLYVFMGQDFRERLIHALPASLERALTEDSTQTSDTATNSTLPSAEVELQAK

[7] = test system: collagen-induced arthritis and antigen-induced arthritis; conditions: 30 mg/kg i.p., mice, both models; cited from earlier work
FPR1 [8] = target: T2, FPR1; conditions: read-out: FPR1 EC50; EC10; cited from earlier work
FPR2 [9] = target: T1, FPR2; conditions: read-out: FPR2 EC50; EC10; cited from earlier work
FPR3 = conditions: read-out: FPR3 EC50; EC10; cited from earlier work

For `COc1cccc(-c2cc(C#N)c(=O)n(CC(=O)Nc3ccc(Br)cc3)c2C)c1` [Compound 2a, N-(4-Bromophenyl)-2-[3-cyano-5-(3-methoxyphenyl)-6-methyl-2-oxopyridin-1(2H)-yl]acetamide], the “preference for FPR2 versus FPR1” value (FPR2 [1]; ratio of EC50 values) was 10 fold, the EC50 (human neutrophils [2]) was 20 ± 4 nM and the IC50 (human neutrophils [3]) was 6100 ± 1100 nM. For the same compound, the “effect on pain threshold (paw pressure test)” value ([4]; 10 mg/kg p.o., day 14 after CFA) was “effective between 30 and 60 min”, the “pain threshold (paw pressure test)” value ([4]; 30 mg/kg p.o., day 14 after CFA, 15 to 45 min, CFA + vehicle 37.5 ± 1 g) was 63.3 ± 2 g and the “effect on postural unbalance (incapacitance test)” value ([5]; 10 and 30 mg/kg p.o., between 15 and 60 min after administration) was “significantly reduced the postural unbalance”.
For `COc1ccc(-c2cc(C#N)c(=O)n(CC(=O)Nc3ccc(Br)cc3)c2C)cc1` [Compound 2b, N-(4-Bromophenyl)-2-[3-cyano-5-(4-methoxyphenyl)-6-methyl-2-oxopyridin-1(2H)-yl]acetamide], the EC50 (FPR1 [6]) was 1000 ± 200 nM and the EC50 (FPR2 [1]) was 480 ± 80 nM.
`COc1ccc(-c2cc(C#N)c(=O)n(CC(=O)Nc3ccc(Br)cc3)c2C)cc1OC` [Compound 2c, N-(4-Bromophenyl)-2-[3-cyano-5-(3,4-dimethoxyphenyl)-6-methyl-2-oxopyridin-1(2H)-yl]acetamide] showed an EC50 (FPR1 [6]) of 33200 ± 4900 nM, an EC50 (FPR2 [1]) of 600 ± 200 nM and an EC50 (human neutrophils [2]) of 60 ± 15 nM. The IC50 (human neutrophils [3]) was 18800 ± 3200 nM.
With `CCOC(=O)c1cc(C#N)c(=O)n(CC(=O)Nc2ccc(Br)cc2)c1C` [Compound 2d, 1-[(4-Bromophenylcarbamoyl)-methyl]-5-cyano-2-methyl-6-oxo-1,6-dihydropyridine-3-carboxylic acid ethyl ester] the EC50 (FPR1 [6]; read-out: FPR1-HL60 EC50, Ca2+ mobilization, mean of three independent experiments, N.A. = no activity (efficacy < 20% and EC50 < 50 μM as printed)) was 3000 nM, the EC50 (human neutrophils [2]) was 13 ± 1 nM and the IC50 (human neutrophils [3]) was 8400 ± 1200 nM.
With `CCOC(=O)c1cc(C(=O)Nc2cccc(OC)c2)c(=O)n(CC(=O)Nc2ccc(Br)cc2)c1C` [Compound 6a, 1-[(4-Bromophenylcarbamoyl)methyl]-5-(3-methoxyphenylcarbamoyl)-2-methyl-6-oxo-1,6-dihydropyridine-3-carboxylic acid ethyl ester] the EC50 (FPR1 [6]) was 400 ± 100 nM, the “preference for FPR1” value (FPR1 [6]; FPR1 versus FPR2 EC50) was “about 72 fold” and the EC50 (FPR2 [1]) was 28900 ± 2700 nM.
With `CCOC(=O)c1cc(C(=O)Nc2ccc(OC)cc2)c(=O)n(CC(=O)Nc2ccc(Br)cc2)c1C` [Compound 6b, 1-[(4-Bromophenylcarbamoyl)methyl]-5-(4-methoxyphenylcarbamoyl)-2-methyl-6-oxo-1,6-dihydropyridine-3-carboxylic acid ethyl ester] the EC50 (FPR1 [6]) was 7900 ± 1400 nM and the EC50 (FPR2 [1]) was 16400 ± 3300 nM.
With `COc1cccc(NC(=O)c2cc(-c3ccncc3)c(C)n(CC(=O)Nc3ccc(Br)cc3)c2=O)c1` [Compound 6c, 1-[(4-Bromophenylcarbamoyl)methyl]-2-methyl-6-oxo-1,6-dihydro-[3,4′]bipyridinyl-5-carboxylic acid (3-methoxyphenyl) amide] the EC50 (FPR1 [6]) was 1400 ± 400 nM and the EC50 (FPR2 [1]) was 1800 ± 210 nM.
`COc1cccc(NC(=O)c2cc(C#N)c(=O)n(CC(=O)Nc3ccc(Br)cc3)c2C)c1` [Compound 9a, 1-[(4-Bromophenylcarbamoyl)methyl]-5-cyano-2-methyl-6-oxo-1,6-dihydro-pyridine-3-carboxylic acid (3-methoxyphenyl) amide] gave an EC50 (FPR1 [6]) of 3900 ± 1200 nM and an EC50 (FPR2 [1]) of 310 ± 90 nM.
In the case of `COc1ccc(NC(=O)c2cc(C#N)c(=O)n(CC(=O)Nc3ccc(Br)cc3)c2C)cc1` [Compound 9b, 1-[(4-Bromophenylcarbamoyl)methyl]-5-cyano-2-methyl-6-oxo-1,6-dihydro-pyridine-3-carboxylic acid (4-methoxyphenyl) amide], the EC50 (FPR1 [6]) is reported as 960 ± 390 nM and the EC50 (FPR2 [1]) is reported as 440 ± 120 nM.
`CCCn1ccc(=O)n(CC(=O)Nc2ccc(Br)cc2)c1=O` [Compound 11d, N-(4-Bromophenyl)-2-(2,6-dioxo-3-propyl-3,6-dihydropyrimidin-1(2H)-yl)acetamide] showed an EC50 (FPR1 [6]) of 5500 ± 1600 nM and an EC50 (FPR2 [1]) of 4100 ± 1300 nM.
In the case of `CC(C)c1c(NC(=O)Nc2ccc(Cl)cc2)c(=O)n(-c2ccccc2)n1C` [Cpd43], the “effect on arthritis disease severity” value [7] is given as “significantly reduced disease severity”.
In the case of `COc1cccc(Nc2c(C(C)=O)c(C)nn(CC(=O)Nc3ccc(Br)cc3)c2=O)c1` [EC10], the “effect on pain threshold (paw pressure test)” value ([4]; 10 and 30 mg/kg p.o., between 15 and 60 min, similar efficacy as EC3) is given as “increased the pain threshold”, the “Δ Weight (incapacitance test)” value ([5]; 10 and 30 mg/kg p.o., 15 to 60 min, CFA + vehicle 62.8 ± 3.1 g) is given as 40.2 ± 1.1 g and the EC50 (FPR1 [8]) is given as 45 nM. For the same compound, the EC50 (FPR2 [9]) was 170 nM and the EC50 (FPR3) was 210 nM.
In the case of `CC(C)Cc1ccc(C(C)C(=O)O)cc1` (centres unmarked) [Ibuprofen, ibuprofen, reference compound], the “Δ Weight (incapacitance test)” value ([5]; 100 mg kg−1 p.o., 15 to 30 min, CFA + vehicle 62.6 ± 2.5 g) is reported as 34.7 ± 6.1 g.
